Converted amounts (≈) assume the structure as drawn.
Tested on: Mycobacterium tuberculosis
Assay: Antimycobacterial activity against multi-drug resistant Mycobacterium tuberculosis LAM-1 after 1 to 6 days by BACTEC 460-TB assay
Format: functional
Summary of the method: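 Drug-resistant clinical LAM-1 isolate of M.tb. (resistant to isoniazid, rifampicin, rifabutin, prothionamid) tested in the BACTEC 460-TB radiometric system. Growth index read over time and compared with an untreated control and with a 100-fold diluted inoculum to derive MIC99. Isoniazid run in parallel to confirm resistance.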

## Cc1ccc2c3c(cnc2c1)C(=O)c1ccccc1C3=O
  MIC99: 0.71 µM (≈ 0.194 µg/mL)
